Assays:
[1] = target: T1, Growth hormone secretagogue receptor type 1 (Homo sapiens, UniProt Q92847); test: Displacement of [125I-His9]-ghrelin from human GRLN receptor by radioligand binding assay
Procedure, shortened: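 Competitive binding on isolated membranes expressing GRLN, with 125I-His-9 octanoylated ghrelin as radioligand.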

[2] = target: T1, Growth hormone secretagogue receptor type 1; test: Agonist activity at human GRLN receptor expressed in HEK293 cells assessed as calcium binding by Ca2+ bioluminescence aequorin assay; type: functional, cell-based
Procedure, shortened: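 HEK-293 cells expressing human GRLN. Ca2+ bioluminescence read out by aequorin. Duplicate samples, maximum tolerated interassay variability ±10%. Full agonism defined as maximal response >70% of that of octanoylated human ghrelin.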

[3] = Cmax in Sprague-Dawley rat at 8 mg/kg, po; type: ADME, organism-based; design: dose 8 mg/kg, route oral; settings: in vivo
Procedure, shortened: (§1)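 Male Sprague−Dawley rats (250 ± 20 g), 3 per compound in a single experiment, gavage 8 mg/kg in physiological saline. Blood taken at 12 time points over 6 h into K3EDTA tubes. Plasma stored at −20 °C, assayed by LC-MS/MS, noncompartmental analysis.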

[4] = AUC (0 to infinity) in Sprague-Dawley rat at 8 mg/kg, po; type: ADME, organism-based; design: time infinity, dose 8 mg/kg, route oral; settings: plasma; procedure, shortened: as §1
[5] = Permeability across mucosal to serosal side in human Caco2 cells; type: ADME, cell-based; settings: Caco-2, read-out: permeability
[6] = Permeability across serosal to mucosal side human Caco2 cells; type: ADME, cell-based; settings: Caco-2, read-out: permeability
[7] = Drug metabolism in rat liver microsomes after 15 mins; type: ADME, Microsome; settings: read-out: Drug metabolism
Cytochrome P450 3A4 = Cytochrome P450 3A4 (Homo sapiens, UniProt P08684); test: Inhibition of human CYP3A4; type: ADME
Cytochrome P450 2D6 = Cytochrome P450 2D6 (Homo sapiens, UniProt P10635); test: Inhibition of human CYP2D6; type: ADME
Cytochrome P450 2C9 = Cytochrome P450 2C9 (Homo sapiens, UniProt P11712); test: Inhibition of human CYP2C9; type: ADME
Cytochrome P450 2C19 = Cytochrome P450 2C19 (Homo sapiens, UniProt P33261); test: Inhibition of human CYP2C19; type: ADME
Cytochrome P450 1A2 = target: T2, Cytochrome P450 1A2 (Homo sapiens, UniProt P05177); test: Inhibition of human CYP1A2; type: ADME
T2 sequence (P05177 whole entry): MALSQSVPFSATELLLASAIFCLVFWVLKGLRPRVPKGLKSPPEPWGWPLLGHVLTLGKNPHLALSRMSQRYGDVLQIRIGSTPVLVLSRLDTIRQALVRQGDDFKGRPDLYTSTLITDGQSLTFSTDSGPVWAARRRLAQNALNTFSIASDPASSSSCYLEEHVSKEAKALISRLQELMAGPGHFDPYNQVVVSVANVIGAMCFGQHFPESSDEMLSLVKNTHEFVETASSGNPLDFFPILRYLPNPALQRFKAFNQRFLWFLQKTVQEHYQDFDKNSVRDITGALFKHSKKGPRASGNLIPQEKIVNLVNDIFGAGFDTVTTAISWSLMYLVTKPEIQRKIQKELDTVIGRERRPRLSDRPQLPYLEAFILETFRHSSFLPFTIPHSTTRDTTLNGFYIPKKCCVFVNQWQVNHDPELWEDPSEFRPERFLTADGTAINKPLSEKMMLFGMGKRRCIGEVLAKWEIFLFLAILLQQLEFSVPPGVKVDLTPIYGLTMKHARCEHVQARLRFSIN

[8] = Cmax in cynomolgus monkey at 8 mg/kg, po; type: ADME, organism-based, Macaca fascicularis; design: dose 8 mg/kg, route oral; settings: in vivo
Salmonella typhimurium = test: Induction of mutagenicity in Salmonella Typhimurium up to 5000 ug/plate by Ames test; type: toxicity, organism-based; settings: salmonella enterica subsp. enterica serovar typhimurium
Procedure, shortened: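 Ames test run up to 5000 μg/plate.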

[9] = Dissociation constant, pKa of the compound; type: physicochemical
Rattus norvegicus = test: Induction of gastric emptying in overnight-fasted iv dosed Wistar rat measured after 15 mins by […] analysis; type: functional, organism-based, Stomach
Procedure, shortened: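 Overnight-fasted male Wistar rats (200 ± 20 g), N = 5 per point. Compound given IV in 9% 2-hydroxypropyl-β-cyclodextrin together with an oral 2% methylcellulose meal containing 0.05% phenol red (2 mL). Sacrifice 15 min later; phenol red left in stomach read at 560 nm. […] Metoclopramide positive control at 10 mg/kg IV.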

Cynomolgus monkey [10] = test: Oral bioavailability in cynomolgus monkey at […]; settings: in vivo
Cynomolgus monkey [11] = test: AUC (0 to infinity) in cynomolgus monkey at […], po; settings: in vivo
[12] = Oral bioavailability in Sprague-Dawley rat at 8 mg/kg; settings: in vivo
[13] = Drug excretion in Sprague-Dawley rat assessed as unchanged recovery in feces at 6 mg/kg, iv measured after 30 mins; settings: faeces
[14] = Elimination half life in Sprague-Dawley rat at 2 m/kg, iv; type: ADME, organism-based; settings: in vivo, read-out: beta t1/2
[15] = Volume of distribution at steady state in Sprague-Dawley rat at 2 m/kg, iv; type: ADME, organism-based; settings: in vivo, read-out: Vdss
[16] = Clearance in Sprague-Dawley rat at 2 m/kg, iv; type: ADME, organism-based; settings: in vivo
[17] = Half life in human liver microsomes; type: ADME, Microsome
[18] = Clearance in cynomolgus monkey at 0.5 mg/kg, iv; settings: in vivo
[19] = Elimination half life in cynomolgus monkey at 0.5 mg/kg, iv; settings: in vivo, read-out: beta t1/2
[20] = Volume of distribution at steady state in cynomolgus monkey at 0.5 mg/kg, iv; settings: in vivo, read-out: Vdss
[21] = target: motilin receptor (Homo sapiens) (UniProt O43193); test: Selectivity ratio of EC50 for human motilin receptor to EC50 for human GRLN receptor

T1 sequence (Q92847 whole entry): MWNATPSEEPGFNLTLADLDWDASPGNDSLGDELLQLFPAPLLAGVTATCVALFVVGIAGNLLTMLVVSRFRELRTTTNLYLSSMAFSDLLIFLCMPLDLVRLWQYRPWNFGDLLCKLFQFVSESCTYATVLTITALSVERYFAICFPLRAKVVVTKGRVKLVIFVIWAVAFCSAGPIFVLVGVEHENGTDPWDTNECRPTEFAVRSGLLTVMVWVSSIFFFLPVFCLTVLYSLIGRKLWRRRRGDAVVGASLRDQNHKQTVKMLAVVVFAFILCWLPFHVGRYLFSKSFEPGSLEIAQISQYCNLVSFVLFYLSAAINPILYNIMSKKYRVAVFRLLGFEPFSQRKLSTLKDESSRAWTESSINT
Cytochrome P450 3A4, sequence (P08684 whole entry): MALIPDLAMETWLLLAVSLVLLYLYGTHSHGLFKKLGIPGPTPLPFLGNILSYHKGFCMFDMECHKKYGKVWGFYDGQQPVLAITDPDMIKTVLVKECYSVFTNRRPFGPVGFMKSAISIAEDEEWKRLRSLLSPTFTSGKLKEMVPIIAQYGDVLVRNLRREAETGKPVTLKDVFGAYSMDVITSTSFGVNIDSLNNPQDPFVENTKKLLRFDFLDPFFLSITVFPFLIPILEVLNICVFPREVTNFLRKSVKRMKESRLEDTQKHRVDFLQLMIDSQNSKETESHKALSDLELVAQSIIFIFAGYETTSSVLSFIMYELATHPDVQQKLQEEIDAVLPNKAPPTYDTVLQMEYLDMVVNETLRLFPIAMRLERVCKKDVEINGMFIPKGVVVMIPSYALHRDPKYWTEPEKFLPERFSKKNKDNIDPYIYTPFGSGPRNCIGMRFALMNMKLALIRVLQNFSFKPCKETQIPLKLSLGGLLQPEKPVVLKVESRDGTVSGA
Cytochrome P450 2C19, sequence (P33261 whole entry): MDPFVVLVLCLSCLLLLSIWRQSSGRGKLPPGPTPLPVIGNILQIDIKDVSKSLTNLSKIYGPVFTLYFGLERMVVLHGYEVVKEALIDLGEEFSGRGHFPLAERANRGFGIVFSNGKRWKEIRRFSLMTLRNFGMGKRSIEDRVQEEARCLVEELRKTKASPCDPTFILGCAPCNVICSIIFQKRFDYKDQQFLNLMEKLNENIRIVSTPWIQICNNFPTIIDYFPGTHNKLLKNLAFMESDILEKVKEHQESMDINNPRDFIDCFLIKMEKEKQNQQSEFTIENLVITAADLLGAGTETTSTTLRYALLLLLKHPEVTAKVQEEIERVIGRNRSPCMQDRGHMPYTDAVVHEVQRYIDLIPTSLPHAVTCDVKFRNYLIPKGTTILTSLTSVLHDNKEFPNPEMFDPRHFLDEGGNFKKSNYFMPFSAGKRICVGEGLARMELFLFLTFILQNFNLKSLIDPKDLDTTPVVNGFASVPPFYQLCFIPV
Cytochrome P450 2C9, sequence (P11712 whole entry): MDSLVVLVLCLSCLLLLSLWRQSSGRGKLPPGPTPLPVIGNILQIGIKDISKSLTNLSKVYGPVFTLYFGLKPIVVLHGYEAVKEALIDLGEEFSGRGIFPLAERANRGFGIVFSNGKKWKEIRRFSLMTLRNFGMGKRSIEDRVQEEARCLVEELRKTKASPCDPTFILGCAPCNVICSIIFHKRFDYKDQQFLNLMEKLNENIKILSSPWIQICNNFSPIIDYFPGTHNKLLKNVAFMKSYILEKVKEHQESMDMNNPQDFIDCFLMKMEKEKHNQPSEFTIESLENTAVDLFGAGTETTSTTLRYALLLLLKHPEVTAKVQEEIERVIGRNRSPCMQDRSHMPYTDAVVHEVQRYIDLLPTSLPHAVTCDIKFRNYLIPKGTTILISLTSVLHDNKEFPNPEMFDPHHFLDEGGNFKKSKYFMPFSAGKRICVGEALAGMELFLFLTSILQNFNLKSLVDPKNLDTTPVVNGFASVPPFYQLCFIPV
Cytochrome P450 2D6, sequence (P10635 whole entry): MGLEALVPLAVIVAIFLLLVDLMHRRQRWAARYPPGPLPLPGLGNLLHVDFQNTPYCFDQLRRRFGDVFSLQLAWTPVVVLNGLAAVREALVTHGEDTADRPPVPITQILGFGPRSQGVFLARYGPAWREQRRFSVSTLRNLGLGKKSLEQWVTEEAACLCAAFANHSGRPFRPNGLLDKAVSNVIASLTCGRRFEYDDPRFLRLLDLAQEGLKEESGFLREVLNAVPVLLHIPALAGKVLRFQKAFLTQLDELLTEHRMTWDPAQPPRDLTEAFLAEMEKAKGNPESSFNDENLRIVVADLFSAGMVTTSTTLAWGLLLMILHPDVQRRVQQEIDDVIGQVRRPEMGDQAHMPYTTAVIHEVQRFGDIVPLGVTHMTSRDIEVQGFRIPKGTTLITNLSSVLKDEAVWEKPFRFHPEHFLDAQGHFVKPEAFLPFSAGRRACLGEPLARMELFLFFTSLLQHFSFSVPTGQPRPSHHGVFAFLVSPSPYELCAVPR

Structure (SMILES)	Ki [1]	EC50 [2]	Cmax [3]	AUC(0-inf) [4]	Papp A→B [5]	Papp B→A [6]	metabolised at […] [7]	IC50 (Cytochrome P450 3A4)	IC50 (Cytochrome P450 2D6)	IC50 (Cytochrome P450 2C9)	IC50 (Cytochrome P450 2C19)	IC50 (Cytochrome P450 1A2)	Cmax [8]	EC50 (Rattus norvegicus)	F (Cynomolgus monkey [10])	AUC (Cynomolgus monkey [11])	bioavailability [12]	further results
C[C@@H]1CN[C@@H](C2CC2)C(=O)N(C)[C@H](C)C(=O)N[C@H](Cc2ccc(F)cc2)C(=O)NCCCc2ccccc2O1.Cl.O [ULIMORELIN HYDROCHLORIDE]	16 nM	29 nM	390 nM	1.37 µM·h	15 ×10⁻⁶ cm/s	14 ×10⁻⁶ cm/s	68%	2400 nM	84000 nM	66000 nM	> 100000 nM	> 100000 nM	1400 nM	0.91 mg/kg	24%	75.4 µM·min	24%	Activity (Salmonella typhimurium): Non-toxic; pKa [9]: 7.17; dose excreted at 0.5 h [13]: 95%
C[C@@H]1C(=O)N[C@H](Cc2ccc(F)cc2)C(=O)NCCCc2ccc(F)cc2OCCN[C@@H](C2CC2)C(=O)N1C	2.6 nM	27 nM	900 nM	1.67 µM·h	19.8 ×10⁻⁶ cm/s	12.5 ×10⁻⁶ cm/s	54%	1200 nM	31000 nM	> 100000 nM	> 100000 nM	> 100000 nM	90 nM	1.2 mg/kg	7%	10.3 µM·min	36%	half-life [14]: 44 min; Vd [15]: 1.8 L/kg; clearance [16]: 28 mL/min/kg; half-life [17]: 41 min; clearance [18]: 20 mL/min/kg; half-life [19]: 29 min; Vd [20]: 0.66 L/kg
CCC[C@@H]1NCCOc2ccccc2/C=C/CNC(=O)[C@@H](Cc2ccccc2)NC(=O)CN(C)C1=O	86 nM	134 nM	–	–	–	–	–	–	–	–	–	–	–	–	–	–	–	Ratio EC50 [21]: > 100

From ChEMBL document CHEMBL1921692 (J Med Chem, 2011)
